In ChEMBL document CHEMBL1148965, “Cytotoxic and other metabolites of Aspergillus inhabiting the rhizosphere of Sonoran desert plants” (J Nat Prod, 2004):
Active and inactive are the calls of the source. The calls are words filed in the database; no cut-off is given here.

Experiments:
NCI-H460 [1] = assay: Cytotoxicity against human NCI-H460 cells at 10 ug/mL by MTT assay; type: functional, cell-based
[2] = Cytotoxicity against human WI38 cells at 10 ug/mL by MTT assay; type: cell-based; conditions: wi-38
SF-268 [3] = assay: Cytotoxicity against human SF268 cells at 10 ug/mL by MTT assay; type: functional, cell-based
MIA PaCa-2 [4] = assay: Cytotoxicity against human MIAPaCa2 cells at 10 ug/mL by MTT assay; type: functional, cell-based
MCF7 [5] = assay: Cytotoxicity against human MCF7 cells at 10 ug/mL by MTT assay; type: functional, cell-based
MIA PaCa-2 [6] = assay: Cytotoxicity against human MIAPaCa2 cells by MTT assay; type: functional, cell-based
How it was run: (§1)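 Cells were exposed to DMSO-dissolved samples for 72 h in RPMI-1640 with 10% fetal bovine serum. Viability was read by tetrazolium (MTT) colorimetry. IC50 was taken as the concentration giving 50% inhibition of cell proliferation/survival. WI-38 are normal human primary fibroblasts.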

MCF7 [7] = assay: Cytotoxicity against human MCF7 cells by MTT assay; type: functional, cell-based; how it was run: as §1
NCI-H460 [8] = assay: Cytotoxicity against human NCI-H460 cells by MTT assay; type: functional, cell-based; how it was run: as §1
SF-268 [9] = assay: Cytotoxicity against human SF268 cells by MTT assay; type: functional, cell-based; how it was run: as §1
[10] = Cytotoxicity against human WI38 cells by MTT assay; type: cell-based; conditions: WI-38; how it was run: as §1

Compound | Activity (NCI-H460 [1]) | Activity [2] | Activity (SF-268 [3]) | Activity (MIA PaCa-2 [4]) | Activity (MCF7 [5]) | IC50 (MIA PaCa-2 [6]) | IC50 (MCF7 [7]) | IC50 (NCI-H460 [8]) | IC50 (SF-268 [9]) | IC50 [10]
COCC(C)C1(O)OC(=O)C=C1OC (stereo not given) | inactive | Non-toxic | inactive | inactive | inactive | – | – | – | – | –
C/C=C/C1=CC(=O)[C@](C)(/C=C/C=C/CC)O1 | – | – | – | – | – | 6.3 µM | 11.7 µM | 5.5 µM | 6.8 µM | –
CC/C=C/C=C/[C@]1(C)OC(CC(C)O)=CC1=O (stereo not given in full) [TERREFURANONE] | inactive | Non-toxic | inactive | inactive | inactive | – | – | – | – | –
C=CC(C)(C)c1[nH]c2ccccc2c1C1=C(O)C(=O)C(c2c[nH]c3ccccc23)=C(CC=C(C)C)C1=O [TERREQUINONE A] | – | – | – | – | – | 5.4 µM | 6.8 µM | 5.6 µM | 13.9 µM | –
COc1cccc2c1C(=O)c1c(O)c3c(c(O)c1C2=O)C[C@@](O)(C(=O)CO)C[C@@H]3O[C@H]1C[C@H](N)[C@H](O)[C@H](C)O1 [DOXORUBICIN] | – | – | – | – | – | – | – | 0.01 µM | – | 0.3 µM
C[C@H]1CCCC(O)CC(=O)c2c(O)cc(O)cc2CC(=O)O1 (stereo not given in full) | – | – | – | – | – | 3.3 µM | 2 µM | 2.1 µM | 4.1 µM | 11.6 µM
C=C(C)C1(O)OC(=O)C=C1OC (stereo not given) [PENICILLIC ACID] | – | – | – | – | – | 8 µM | 12.8 µM | 5.8 µM | 20 µM | 57.5 µM
COC1=CC(=O)OC1(O)C(C)C (stereo not given) | inactive | Non-toxic | inactive | inactive | inactive | – | – | – | – | –
COC1CCC[C@H](C)OC(=O)Cc2cc(O)cc(O)c2C(=O)C1 (stereo not given in full) | – | – | – | – | – | 1.2 µM | 0.6 µM | 0.9 µM | 0.9 µM | 1.7 µM
C[C@H]1CCC/C=C/C(=O)c2c(O)cc(O)cc2CC(=O)O1 [DEHYDROCURVULARIN] | – | – | – | – | – | 1.9 µM | 1.3 µM | 1.1 µM | 2.5 µM | 3.6 µM
C=CC(C)(C)[C@]12CC3C(=O)Nc4ccccc4C(=O)N3[C@H]1N(C(C)=O)c1ccccc12 (stereo not given in full) | inactive | Non-toxic | inactive | inactive | inactive | – | – | – | – | –
COC1=CC(=O)C[C@](C)(O)[C@H]1O (relative stereo) | inactive | Non-toxic | inactive | inactive | inactive | – | – | – | – | –
